{"source": "paper PMC4364164", "about": "(International Journal of Nanomedicine, 2015)", "key": {"cells": {"tested_on": "cells", "settings": "NBD alone; cited from earlier work"}, "U-87 MG cells [1]": {"tested_on": "U-87 MG cells", "test": "MTT assay for cell viability, U-87 MG", "type": "cell-based, human", "settings": "for cell death induced: positive control, data not shown", "in_short": "(§1)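 Seeded in 96-well plates: SH-SY5Y at 8,000/well, U-87 MG at 5,000/well. Exposed 20 h to test compound 0.5–15 μM or equal-volume PBS vehicle; H2O2 400 or 800 μM as positive control. MTT 0.5 mg/mL for 3 h at 37°C. Formazan dissolved in isopropanol with 0.1 M HCl; optical density at 590 nm. Mean ± SE of five separate incubations.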"}, "SH-SY5Y cells [2]": {"tested_on": "SH-SY5Y cells", "test": "MTT assay for cell viability, SH-SY5Y", "type": "cell-based, human", "settings": "for cell death induced: positive control, data not shown", "in_short": "as §1"}, "brain homogenates [3]": {"tested_on": "brain homogenates", "test": "Mitochondrial respiration rate in brain homogenate after in vivo administration", "settings": "rat brain homogenate; intravenous 40 μg/100 g, 3.5 hours; three rats", "in_short": "(§2)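 Same iv dosing (40 μg/100 g, PBS vehicle, three rats, sampled at 3.5 h). Homogenate (300 μg protein) in 1 mL buffer: 80 mM KCl, 50 mM HEPES, 1 mM EGTA, 5 mM KH2PO4, 2 mM MgCl2, 1% BSA, pH 7.4. Added 4 μM rotenone and 5 mM succinate; basal without ADP, stimulated with 200 μM ADP; respiratory control ratio derived. Clark electrode at 37°C; 1 mM KCN added. Triplicate runs.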"}, "brain homogenates [4]": {"tested_on": "brain homogenates", "test": "Cytochrome oxidase activity", "type": "in vivo", "settings": "rat brain homogenate; intravenous 40 μg/100 g, 3.5 hours; three rats", "in_short": "(§3)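 Male Wistar rats (250–300 g), three per group, given a single iv dose of NBD-peptide 40 μg/100 g or PBS vehicle. Zoletil anaesthesia, decapitation at 3.5 h. Tissue homogenised 1:5 w/v in mannitol/sucrose/Tris/EDTA/EGTA/1% BSA medium, pH 7.4. Diluted 1:2 with Lubrol, 30 min on ice. Cytochrome oxidase assayed polarographically (Clark electrode, 37°C), with 1 mM KCN control. Mean ± SE of three rats; triplicate runs.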"}, "SH-SY5Y cells [5]": {"tested_on": "SH-SY5Y cells", "test": "Maximal oxidative capacity", "type": "cell-based, human", "settings": "0–15 μM, 20 hours, Clark-type oxygen electrode 37°C, five separate incubations (Figure 1C)"}, "liver homogenates [6]": {"tested_on": "liver homogenates", "test": "Cytochrome oxidase activity", "type": "in vivo", "settings": "rat liver homogenate; intravenous 40 μg/100 g, 3.5 hours; three rats", "in_short": "as §3"}, "blood–brain barrier": {"tested_on": "blood–brain barrier", "test": "Immunofluorescence analysis of brain sections", "type": "in vivo", "settings": "rat, intravenous 40 μg/100 g, 3.5 hours", "in_short": "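Same rats dosed iv at 40 μg/100 g, sampled at 3.5 h. Brains Bouin-fixed and paraffin-embedded; sections dewaxed, citrate (pH 6.0) microwave unmasking at 96°C. Stained with anti-BBB SMI-71, anti-GFAP or anti-tubulin III and 594-nm secondaries; imaged at 488/515 and 594/618 nm. Deconvolved, nMDP colocalisation. Outside/inside-vessel fluorescence per ROI area over ten sections, n=3 per group; two-tailed unpaired t-test.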"}, "U-87 MG cells [7]": {"tested_on": "U-87 MG cells", "test": "Maximal oxidative capacity", "type": "cell-based, human", "settings": "regardless of the concentration used, 20 hours, five separate incubations (Figure 1D)"}, "liver homogenates [8]": {"tested_on": "liver homogenates", "test": "Mitochondrial respiration rate in liver homogenate after in vivo administration", "settings": "rat liver homogenate; intravenous 40 μg/100 g, 3.5 hours; three rats", "in_short": "as §2"}, "SH-SY5Y cells [9]": {"tested_on": "SH-SY5Y cells", "test": "Cellular uptake by fluorescence microscopy, SH-SY5Y", "type": "cell-based, human", "settings": "1 or 5 μM (Figure 2: 5 μM), 2 hours, NBD fluorescence, fixed cells", "in_short": "(§4)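 NBD-labelled peptide (N-terminal) in PBS. Cells grown in DMEM with 10% FBS, 2 mM L-glutamine, penicillin and streptomycin at 37°C in 5% CO2. Seeded at 60,000/well on four-well chamber slides, then exposed to 1 or 5 μM for 2 h. Fixed in ice-cold methanol for 10 min and mounted in glycerol/PBS 1:1. Imaged on NBD (λem 515 nm) and DAPI (λex 350/λem 461 nm) channels.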"}, "liver": {"tested_on": "liver", "test": "Fluorescence histological analysis ex vivo, liver", "type": "in vivo", "settings": "rat, single intravenous administration of gH625-NBD 40 μg/100 g body weight, 3.5 hours", "in_short": "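Male Wistar rats (250–300 g; n=3 per group) got one iv dose of NBD-labelled test peptide, 40 μg/100 g, or PBS vehicle. After 3.5 h: ip Zoletil anaesthesia, then decapitation. Liver dissected. Half was fixed in Bouin's fluid 24 h and paraffin-embedded. 7 μm sections treated with 0.1% Sudan Black B in 70% ethanol 20 min against autofluorescence, then hemallum-stained and imaged for green fluorescence.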"}, "U-87 MG cells [10]": {"tested_on": "U-87 MG cells", "test": "Cellular uptake by fluorescence microscopy, U-87 MG", "type": "cell-based, human", "settings": "1 or 5 μM (Figure 2: 5 μM), 2 hours, NBD fluorescence, fixed cells", "in_short": "as §4"}, "U-87 MG cells [11]": {"tested_on": "U-87 MG cells", "test": "Spectrofluorimetric analysis of internalized peptide, U-87 MG", "type": "cell-based, human", "settings": "concentration not given"}, "brain": {"tested_on": "brain", "test": "Fluorescence histological analysis ex vivo, brain", "type": "in vivo", "settings": "rat, single intravenous administration of gH625-NBD 40 μg/100 g body weight, 3.5 hours", "in_short": "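Male Wistar rats (250–300 g; n=3 per group) got one iv dose of NBD-labelled test peptide, 40 μg/100 g, or PBS vehicle. After 3.5 h: ip Zoletil anaesthesia, then decapitation. Sagittal 10 μm sections: Bouin's fixation 24 h, paraffin, 0.1% Sudan Black B in 70% ethanol 20 min, hemallum. Co-stained for SMI-71 endothelial marker, GFAP or tubulin III (citrate pH 6.0 unmasking), colocalization by nMDP. Outside/inside-vessel fluorescence ratio from ≥10 slices.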"}}, "data": [{"compound": "7-nitrobenz-2-oxa-1,3-diazole-4-yl [NBD]", "values": [{"measurement": "penetration into the cells", "setting": "cells", "result": "almost unable to penetrate"}]}, {"compound": "OO", "note": "[H2O2]", "values": [{"measurement": "cell death induced", "setting": "U-87 MG cells [1]; 400 μM", "result": 22, "unit": "%"}, {"measurement": "cell death induced", "setting": "U-87 MG cells [1]; 800 μM", "result": 52, "unit": "%"}, {"measurement": "cell death induced", "setting": "SH-SY5Y cells [2]; 400 μM", "result": 30, "unit": "%"}, {"measurement": "cell death induced", "setting": "SH-SY5Y cells [2]; 800 μM", "result": 45, "unit": "%"}]}, {"compound": "H-HGLASTLTRWAHYNALIRAFGGG-NH2 [gH625]", "values": [{"measurement": "effect on respiratory control ratio", "setting": "brain homogenates [3]", "result": "no changes"}, {"measurement": "effect on maximal oxidative capacity (cytochrome oxidase activity)", "setting": "brain homogenates [4]", "result": "not affected"}, {"measurement": "effect on maximal oxidative capacity (cytochrome oxidase activity)", "setting": "SH-SY5Y cells [5]", "result": "did not significantly affect"}, {"measurement": "effect on cell viability (MTT)", "setting": "U-87 MG cells [1]; 0.5–15 μM, 20 hours, mean ± standard error of five separate incubations (Figure 1B)", "result": "no significant effect"}, {"measurement": "effect on maximal oxidative capacity (cytochrome oxidase activity)", "setting": "liver homogenates [6]", "result": "not affected"}, {"measurement": "colocalization with astrocytes surrounding the BBB (anti-GFAP, nMDP)", "setting": "blood–brain barrier", "result": "little or no colocalization"}, {"measurement": "colocalization with the endothelial BBB (anti-BBB SMI-71, nMDP)", "setting": "blood–brain barrier", "result": "More colocalization"}, {"measurement": "effect on maximal oxidative capacity (cytochrome oxidase activity)", "setting": "U-87 MG cells [7]", "result": "ineffective"}, {"measurement": "effect on mitochondrial respiration rate", "setting": "liver homogenates [8]", "result": "does not influence"}, {"measurement": "cellular uptake by fluorescence microscopy", "setting": "SH-SY5Y cells [9]", "result": "significant uptake"}, {"measurement": "effect on cell viability (MTT)", "setting": "SH-SY5Y cells [2]; 0.5–15 μM, 20 hours, mean ± standard error of five separate incubations (Figure 1A)", "result": "no significant effect"}, {"measurement": "distribution in liver (fluorescence histology)", "setting": "liver", "result": "partly taken up by Kupffer cells"}, {"measurement": "cellular uptake by fluorescence microscopy", "setting": "U-87 MG cells [10]", "result": "significant uptake"}, {"measurement": "administered peptide taken up", "setting": "U-87 MG cells [11]", "result": "more than 90%"}, {"measurement": "distribution in brain (fluorescence histology)", "setting": "brain", "result": "reaches the BBB and accumulates in the extensions of nerve cells"}]}]}
